The source of these data is ChEMBL document CHEMBL1126556, “Novel antiasthmatic agents with dual activities of thromboxane A2 synthetase inhibition and bronchodilation. 1. 2-[2-(1-Imidazolyl)alkyl]-1(2H)-phthalazinones” (J Med Chem, 1993).

Data set [1] is described as follows: Partition coefficient (logP). The class given is physicochemical. To be noted: octanol/water.
Data set [2] is filed under the species Cavia porcellus. Put plainly: Tested in vitro for bronchodilatory activity by spontaneous tone inhibition in guinea pig tracheal strips. The class given is functional. To be noted: Trachea.
The test system of data set [3] is Thromboxane-A synthase (Oryctolagus cuniculus). Put plainly: Tested for inhibition of thromboxane A2 (TXA2) production in rabbit by in vitro assay at 1 uM.
Data set [4] relates to Cavia porcellus. Nature of the data set: In vivo inhibitory effect on airway constriction induced by histamine 2-5 micro g/kg iv at 1 min after 10 mg/kg intravenous dose in anesthetized guinea pigs. Type of data set: functional. In short, it runs like this:
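Male Dunkin-Hartley guinea pigs, anesthetized with pentobarbital 35 mg/kg ip, cannulated at jugular vein and trachea, ventilated at 10 mL/kg and 60 strokes/min. Insufflation pressure recorded continuously by transducer. Histamine given iv every 10 min until the constriction was reproducible. Compound 10 mg/kg iv given 1 min before the next challenge. Result is mean % inhibition against control response, from ≥3 experiments.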

Data set [5] deals with T1, Thromboxane-A synthase (Rattus norvegicus) (UniProt P49430).
T1 sequence (whole entry): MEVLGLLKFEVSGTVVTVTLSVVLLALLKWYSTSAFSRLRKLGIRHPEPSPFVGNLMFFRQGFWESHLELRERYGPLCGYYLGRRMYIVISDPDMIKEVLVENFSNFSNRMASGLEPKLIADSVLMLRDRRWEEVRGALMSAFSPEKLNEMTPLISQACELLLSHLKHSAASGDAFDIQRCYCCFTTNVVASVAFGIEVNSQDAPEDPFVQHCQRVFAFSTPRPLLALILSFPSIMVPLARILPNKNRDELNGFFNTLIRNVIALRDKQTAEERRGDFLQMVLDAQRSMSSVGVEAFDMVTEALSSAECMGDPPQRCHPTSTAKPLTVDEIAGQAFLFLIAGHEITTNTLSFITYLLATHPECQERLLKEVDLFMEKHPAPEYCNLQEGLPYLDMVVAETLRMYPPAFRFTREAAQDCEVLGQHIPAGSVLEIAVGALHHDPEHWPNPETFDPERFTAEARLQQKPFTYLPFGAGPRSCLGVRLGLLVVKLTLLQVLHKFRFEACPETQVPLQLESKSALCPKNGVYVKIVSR
Put plainly: Tested for inhibition of thromboxane A2 (TXA2) production in rat serum by ex vivo assay after peroral dose of 30 mg/kg. The class given is functional, organism-based. The arrangement: dose 30 mg/kg. In short, it runs like this: (§1)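 Male SD rats (240–260 g), fasted 20 h, dosed orally in 0.5% carboxymethylcellulose or given vehicle. After 1 h under ether, 2 mL cardiac blood was drawn and clotted 90 min at 37 °C. Serum was EtOH-deproteinized and stored at -20 °C. TXB₂ measured by radioimmunoassay. % inhibition calculated against each vehicle control group.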

The next data set relates to Rattus norvegicus. Put plainly: Tested for inhibition of TXA2 production in rat serum by ex vivo assay after peroral dose of 3 mg/kg. The class given is functional. To be noted: route oral. In outline:
as §1

One may read the logP as a log measure of how a compound divides between an organic and an aqueous phase. A low value points to a more hydrophilic compound. As usually defined, the IC50 is the concentration that gives 50% inhibition. The inhibition is the drop in the measured response relative to a control, in per cent. Lower therefore signals a response near the control. Compound `O=c1c2ccccc2c(-c2ccco2)nn1CCn1ccnc1` showed a log partition coefficient (logP) in data set [1] of 1.52. Further, the IC50 in the data set listed under Cavia porcellus [2] was 42.7 µM. This compound gave an inhibition in data set [3] of 27%.
In general, inhibition in vivo refers to the percentage by which the read-out fell short of the control. Compound `O=c1c2ccccc2c(-c2cccs2)nn1CCn1ccnc1` yielded a logP in data set [1] of 1.99. This compound showed an IC50 in the data set filed under Cavia porcellus [2] of 3.55 µM. The same compound registered an inhibition in vivo at 10 mg/kg in the data set with Cavia porcellus [4] of 84%. In addition, the inhibition in data set [5] worked out at 47%; in data set [3], 22%.
With `O=c1c2ccccc2c(-c2ccncc2)nn1CCn1ccnc1`, the log partition coefficient (logP) in data set [1] was 0.66. Moreover, in the data set listed under Cavia porcellus [2], the half-maximal inhibitory concentration (IC50) was 24 µM. In the data set on Cavia porcellus [4], this compound had an inhibition in vivo at 10 mg/kg of 100%. Also, the inhibition in data set [5] came to 47%; in data set [3], 27%.
With `CSc1ccc(-c2nn(CCn3ccnc3)c(=O)c3ccccc23)cc1`, the log partition coefficient (logP) in data set [1] is 2.7. The compound further gave an IC50 in the data set filed under Cavia porcellus [2] of 4.47 µM. At 10 mg/kg the inhibition in vivo in the data set on Cavia porcellus [4] was 73%. Also, the inhibition in data set [5] is 67%; in data set [3], 83%.
In data set [1], `CC(C)Cc1nn(CCn2ccnc2)c(=O)c2ccccc12` gave a logP of 2. Further, half-maximal inhibition in the data set filed under Cavia porcellus [2] (IC50) required 12 µM. The inhibition in data set [5] was determined as 21%; in data set [3] it was 14%.
In data set [1], `Cc1nn(CCn2ccnc2)c(=O)c2ccccc12` had a logP of 0.538. Further, the IC50 in the data set listed under Cavia porcellus [2] was above 100 µM. This compound displayed an inhibition in data set [3] of 10%.
Regarding `CC(=O)c1ccc(-c2nn(CCn3ccnc3)c(=O)c3ccccc23)s1`, the logP in data set [1] turned out to be 1.51. In the data set filed under Cavia porcellus [2], this compound gave an IC50 of 15.1 µM. The compound further returned an inhibition in vivo at 10 mg/kg in the data set on Cavia porcellus [4] of 94%. Further, the figures for the inhibition in data set [5] and in data set [3] were 5% and 80%, respectively.
For the compound `CCc1ccc(-c2nn(CCn3ccnc3)c(=O)c3ccccc23)cc1`, the lipophilicity (logP) in data set [1] was determined as 3.17. In the data set listed under Cavia porcellus [2], this compound gave an IC50 of 7.76 µM. Moreover, testing at 10 mg/kg with Cavia porcellus [4] gave an inhibition in vivo of 8%. Besides, the inhibition in data set [5] came out at 55%; in data set [3], 79%.
Compound `CC(C)c1ccc(-c2nn(CCn3ccnc3)c(=O)c3ccccc23)cc1` gave a half-maximal inhibitory concentration (IC50) in the data set filed under Cavia porcellus [2] of 5.37 µM. In addition, in the data set with Cavia porcellus [4], the inhibition in vivo at 10 mg/kg worked out at 68%. Moreover, the inhibition in data set [5] was found to be 52%; in data set [3] it was 64%.
In the case of `O=c1c2ccccc2c(-c2ccc(Cl)s2)nn1CCn1ccnc1`, the half-maximal inhibitory concentration (IC50) in the data set filed under Cavia porcellus [2] is 1.45 µM. Besides, the inhibition in vivo at 10 mg/kg in the data set on Cavia porcellus [4] amounted to 96%. For the same compound, the inhibition in data set [5] worked out at 15%; in data set [3] it was 47%.
Compound `CCc1ccc(-c2nn(CCn3ccnc3)c(=O)c3ccccc23)s1` showed a log partition coefficient (logP) in data set [1] of 3.02. Further, the half-inhibitory concentration (IC50) in the data set listed under Cavia porcellus [2] was 1.78 µM. In the data set with Cavia porcellus [4], this compound yielded an inhibition in vivo at 10 mg/kg of 96%. Further, the figures for the inhibition in data set [5] and in data set [3] were 52% and 67%, respectively.
In turn, `O=c1c2ccccc2c(-c2cccnc2)nn1CCn1ccnc1` registered a lipophilicity (logP) in data set [1] of 0.66. Besides, the IC50 in the data set listed under Cavia porcellus [2] was 26.9 µM. In the data set with Cavia porcellus [4], this compound gave an inhibition in vivo at 10 mg/kg of 97%. In addition, the inhibition in vivo at 3 mg/kg in the data set with Rattus norvegicus was found to be 63%. Moreover, the inhibition in data set [5] was 90%.
As for `O=c1c2ccccc2c(-c2ccc(F)cc2)nn1CCn1ccnc1`, the midpoint of inhibition in the data set listed under Cavia porcellus [2], the IC50, lay at 15.8 µM. In the data set with Cavia porcellus [4], this compound displayed an inhibition in vivo at 10 mg/kg of 100%. The inhibition in data set [5] is 46%; in data set [3] it was 33%.
The compound `O=c1c2ccccc2c(-c2ccc(Cl)cc2)nn1CCn1ccnc1` showed an IC50 in the data set listed under Cavia porcellus [2] of 2.04 µM. In the data set on Cavia porcellus [4], this compound registered an inhibition in vivo at 10 mg/kg of 71%. Also, the inhibition in data set [5] came out at 40%; in data set [3], 63%.
Compound `CCOC(=O)c1cccc(-c2nn(CCn3ccnc3)c(=O)c3ccccc23)c1` had a concentration for half-maximal inhibition (IC50) in the data set filed under Cavia porcellus [2] of 2.34 µM. Testing at 10 mg/kg with Cavia porcellus [4] gave an inhibition in vivo of 90%. Besides, the inhibition was 0% in data set [5] and 55% in data set [3].
In data set [1], `COc1ccc(-c2nn(CCn3ccnc3)c(=O)c3ccccc23)cc1` returned a log partition coefficient (logP) of 2.06. This compound also showed an IC50 in the data set filed under Cavia porcellus [2] of 25.1 µM. For the same compound, the inhibition in vivo at 10 mg/kg in the data set on Cavia porcellus [4] was determined as 0%. The inhibition in data set [5] stood at 50%; in data set [3], 74%.
The corresponding values for `O=c1c2ccccc2c(-c2ccccc2)nn1CCn1ccnc1` are 2.14, 1.32 µM, 88%, 0% and 41%.
Take `Cc1ccc(-c2nn(CCn3ccnc3)c(=O)c3ccccc23)s1`: the IC50 in the data set listed under Cavia porcellus [2] is 6.61 µM. Also, the inhibition in vivo at 10 mg/kg in the data set on Cavia porcellus [4] turned out to be 26%. For the same compound, the inhibition turned out to be 0% in data set [5] and 53% in data set [3].
In the data set filed under Cavia porcellus [2], `CCc1ccsc1-c1nn(CCn2ccnc2)c(=O)c2ccccc12` gave an IC50 of 18.6 µM. In addition, the inhibition in vivo at 10 mg/kg with Cavia porcellus [4] came out at 84%. The inhibition was 46% in data set [5] and 68% in data set [3].
The compound `COc1ccc(-c2nn(CCn3ccnc3)c(=O)c3ccccc23)s1` had a lipophilicity (logP) in data set [1] of 1.94. The same compound showed a half-inhibitory concentration (IC50) in the data set listed under Cavia porcellus [2] of 4.27 µM. The compound also gave an inhibition in data set [3] of 88%.
Turning to `O=c1c2ccccc2c(C2CCCC2)nn1CCn1ccnc1`, the logP in data set [1] was 2.63. For the same compound, the IC50 in the data set filed under Cavia porcellus [2] was 5.89 µM. In the data set with Cavia porcellus [4], this compound returned an inhibition in vivo at 10 mg/kg of 98%. Further, the inhibition in data set [3] came out at 38%.
`CCOc1ccc(-c2nn(CCn3ccnc3)c(=O)c3ccccc23)cc1` showed an IC50 in the data set listed under Cavia porcellus [2] of 5.62 µM. In the data set on Cavia porcellus [4], this compound displayed an inhibition in vivo at 10 mg/kg of 87%. In addition, the inhibition turned out to be 68% in data set [5] and 54% in data set [3].
For `O=c1c2ccccc2c(-c2ccccn2)nn1CCn1ccnc1`, in data set [1], the logP stood at 0.87. In the data set filed under Cavia porcellus [2], this compound gave an IC50 of 42.7 µM. The inhibition in vivo at 10 mg/kg with Cavia porcellus [4] turned out to be 30%. For the same compound, the inhibition was found to be 41% in data set [5] and 20% in data set [3].
With `O=c1c2ccccc2c(C2CCCCC2)nn1CCn1ccnc1`, in data set [1], the logP was determined as 3.19. In addition, the IC50 in the data set filed under Cavia porcellus [2] is 0.676 µM. This compound registered an inhibition in vivo at 10 mg/kg in the data set with Cavia porcellus [4] of 71%. Besides, the inhibition came to 28% in data set [5] and 32% in data set [3].
